This is an account of results in ChEMBL document CHEMBL1152176, “Pyrazoline-based mycobactin analogues as MAO-inhibitors” (Bioorg Med Chem Lett, 2008).

SMILES strings stand for the structures.

In general, Ki refers to the dissociation constant of the complex between target and ligand, obtained from inhibition or displacement. Higher therefore signals weaker binding. A word on the IC50: it is the concentration that inhibits the measured activity by half.

A short description of experiment [1]: Inhibition of rat liver monoamine oxidase by Lineweaver-Burke plot.
For experiment [2], the target named is T1, Amine oxidase [flavin-containing] A (Rattus norvegicus, UniProt P21396).
T1 sequence (P21396 whole entry): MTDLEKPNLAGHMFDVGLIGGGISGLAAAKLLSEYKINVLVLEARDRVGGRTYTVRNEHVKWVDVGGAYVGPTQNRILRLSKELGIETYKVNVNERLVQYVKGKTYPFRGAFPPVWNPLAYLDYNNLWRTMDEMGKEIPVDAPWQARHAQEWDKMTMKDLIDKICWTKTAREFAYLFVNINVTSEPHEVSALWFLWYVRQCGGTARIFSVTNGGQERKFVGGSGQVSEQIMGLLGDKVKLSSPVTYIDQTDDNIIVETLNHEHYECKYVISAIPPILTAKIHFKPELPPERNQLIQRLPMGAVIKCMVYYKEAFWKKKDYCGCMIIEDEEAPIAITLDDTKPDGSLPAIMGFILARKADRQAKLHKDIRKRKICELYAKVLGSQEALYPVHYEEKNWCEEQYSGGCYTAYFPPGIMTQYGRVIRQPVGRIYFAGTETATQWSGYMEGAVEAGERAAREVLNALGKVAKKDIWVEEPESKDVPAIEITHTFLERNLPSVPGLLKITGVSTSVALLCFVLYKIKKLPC
Kind of experiment: Inhibition of MAOA in rat liver homogenates preincubated for 60 mins. It counts as tissue-based. Summed up:
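Rat liver MAO assayed by Holt's spectrophotometric method. The chromogenic mix was vanillinic acid, 4-aminoantipyrine and peroxidase type II in potassium phosphate pH 7.6, preincubated with p-tyramine. Inhibitors were preincubated with enzyme at 37 °C for 60 min. A498 was read at 37 °C for 60 min. IC50 came from residual activity versus [I]; mean of three independent experiments.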

The target in experiment [3] is T2, Amine oxidase [flavin-containing] B (Rattus norvegicus, UniProt P19643).
T2 sequence (P19643 whole entry): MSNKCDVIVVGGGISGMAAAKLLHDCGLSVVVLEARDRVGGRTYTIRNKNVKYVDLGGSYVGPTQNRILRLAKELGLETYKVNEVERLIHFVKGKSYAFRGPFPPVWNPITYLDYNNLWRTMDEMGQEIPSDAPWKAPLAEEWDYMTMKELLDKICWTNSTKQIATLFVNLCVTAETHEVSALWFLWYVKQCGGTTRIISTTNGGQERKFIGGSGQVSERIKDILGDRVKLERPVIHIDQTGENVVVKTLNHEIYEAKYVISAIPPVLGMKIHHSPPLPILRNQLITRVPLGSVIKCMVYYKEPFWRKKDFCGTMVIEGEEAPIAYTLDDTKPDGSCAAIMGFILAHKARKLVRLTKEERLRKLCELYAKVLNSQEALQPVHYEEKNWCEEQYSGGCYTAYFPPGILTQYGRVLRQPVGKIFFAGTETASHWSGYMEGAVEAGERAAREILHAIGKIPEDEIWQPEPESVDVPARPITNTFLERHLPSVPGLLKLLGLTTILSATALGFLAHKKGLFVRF
Description: Inhibition of MAOB in rat liver homogenates preincubated for 60 mins. Format: tissue-based.

Take `Oc1ccccc1C1=NN(C(=S)Nc2ccccc2)C(c2ccccc2Cl)C1` (configuration not stated): the Ki in experiment [1] was 18.6 µM. Besides, the IC50 was 20 µM in experiment [2] and 455 µM in experiment [3].

In experiment [1], `Oc1ccccc1C1CC(c2ccccc2)=NN1C(=S)Nc1ccccc1` (configuration not stated) showed a Ki of 34.7 µM. For the same molecule, the figures for the IC50 in experiment [2] and in experiment [3] were 451 µM and 35.5 µM, respectively.

In experiment [1], `Oc1ccccc1C1=NN(C(=S)Nc2ccccc2)C(c2ccccc2)C1` (configuration not stated) gave a Ki of 40.2 µM. For the same molecule, the half-inhibitory concentration (IC50) in experiment [2] was determined as 49.2 µM; in experiment [3], 439 µM.

With `Oc1ccccc1C1=NN(C(=S)Nc2ccccc2)C(c2cccs2)C1` (configuration not stated), in experiment [2], half-maximal inhibition (IC50) required 5.56 µM.

`Oc1ccc(C2=NN(C(=S)Nc3ccccc3)C(c3ccc(O)cc3)C2)cc1` (configuration not stated) returned a Ki in experiment [1] of 30.6 µM. Further, the IC50 in experiment [2] worked out at 32.1 µM; in experiment [3], 486 µM.

Molecule `COc1ccc(NC(=S)N2N=C(c3ccccc3O)CC2c2ccc(O)cc2)cc1` (configuration not stated) returned a Ki in experiment [1] of 39.2 µM. The results for the IC50 in experiment [2] and in experiment [3] were 401 µM and 41.1 µM, respectively.

Turning to `Cc1ccc(NC(=S)N2N=C(c3ccccc3O)CC2c2ccc(O)cc2)cc1` (configuration not stated), in experiment [1], affinity was put at a Ki of 42.9 µM. For the same molecule, the IC50 in experiment [2] amounted to 475 µM; in experiment [3], 46.1 µM.

Molecule `COc1ccc(NC(=S)N2N=C(c3ccccc3O)CC2c2ccc(O)c(OC)c2)cc1` (configuration not stated) displayed a Ki in experiment [1] of 60.5 µM. For the same molecule, the IC50 worked out at 48.9 µM in experiment [2] and 477 µM in experiment [3].

With `COc1cc(C2CC(c3ccccc3O)=NN2C(=S)Nc2ccccc2OC)ccc1O` (configuration not stated), the IC50 stood at 170 µM in experiment [2] and 201 µM in experiment [3].

Consider `COc1ccccc1NC(=S)N1N=C(c2ccc(O)cc2O)CC1c1ccc(O)cc1` (configuration not stated), for which the IC50 stood at 148 µM in experiment [2] and 171 µM in experiment [3].

In turn, `COc1cc(C2CC(c3ccccc3O)=NN2C(=S)Nc2ccc(C)cc2)ccc1O` (configuration not stated) displayed a Ki in experiment [1] of 75.1 µM. The results for the half-maximal inhibitory concentration (IC50) in experiment [2] and in experiment [3] were 50.6 µM and 481 µM, respectively.

With `COc1cc(C2CC(c3ccc(O)cc3O)=NN2C(=S)Nc2ccccc2OC)ccc1O` (configuration not stated), the IC50 in experiment [2] was 180 µM; in experiment [3], 170 µM.

As for `COc1ccc(NC(=S)N2N=C(c3ccccc3O)CC2c2ccccc2O)cc1` (configuration not stated), the Ki in experiment [1] was determined as 36.2 µM. The figures for the IC50 in experiment [2] and in experiment [3] were 470 µM and 40.8 µM, respectively.

In experiment [1], `COc1ccc(NC(=S)N2N=C(c3ccc(O)cc3O)CC2c2ccc(O)c(OC)c2)cc1` (configuration not stated) had a Ki of 71.1 µM. For the same molecule, the IC50 in experiment [2] was 53.4 µM; in experiment [3], 475 µM.

`COc1ccc(NC(=S)N2N=C(c3ccc(O)cc3O)CC2c2ccc(O)cc2)cc1` (configuration not stated): affinity in experiment [1] was put at a Ki of 85.5 µM. Further, the IC50 was found to be 69.6 µM in experiment [2] and 456 µM in experiment [3].

Turning to `COc1ccccc1NC(=S)N1N=C(c2ccccc2O)CC1c1ccc(O)cc1` (configuration not stated), the IC50 in experiment [2] was 151 µM; in experiment [3], 144 µM.

`Cc1ccccc1NC(=S)N1N=C(c2ccccc2O)CC1c1ccc(O)cc1` (configuration not stated): the IC50 was 189 µM in experiment [2] and 180 µM in experiment [3].

In the case of `Cc1ccccc1NC(=S)N1N=C(c2ccccc2O)CC1c1ccccc1O` (configuration not stated), the IC50 in experiment [2] worked out at 170 µM; in experiment [3], 180 µM.

Molecule `NC(=S)N1N=C(c2ccccc2O)CC1c1ccc(O)cc1` (configuration not stated) came in with a Ki in experiment [1] of 15.2 µM. For the same molecule, the IC50 in experiment [2] is 466 µM; in experiment [3] it was 19.5 µM.

The molecule `Oc1ccccc1C1=NN(C(=S)Nc2ccccc2)C(c2ccccc2O)C1` (configuration not stated) registered a Ki in experiment [1] of 48.5 µM. In addition, the IC50 in experiment [2] stood at 58.1 µM; in experiment [3], 420 µM.

`Oc1ccc(C2CC(c3ccccc3O)=NN2C(=S)Nc2ccccc2)cc1` (configuration not stated) yielded a Ki in experiment [1] of 50.5 µM. Also, the IC50 in experiment [2] worked out at 67.2 µM; in experiment [3] it was 400 µM.

Molecule `COc1ccccc1C1CC(c2ccccc2O)=NN1C(=S)Nc1ccccc1` (configuration not stated) returned a Ki in experiment [1] of 63.6 µM. Besides, the IC50 in experiment [2] is 74.2 µM; in experiment [3], 419 µM.

In experiment [1], `Oc1ccccc1C1=NN(C(=S)Nc2ccccc2)C(c2ccc(Cl)cc2)C1` (configuration not stated) gave an inhibition constant (Ki) of 20.1 µM. Further, the IC50 in experiment [2] came out at 23.2 µM; in experiment [3], 400 µM.

Take `COc1ccccc1NC(=S)N1N=C(c2ccccc2O)CC1c1ccccc1O` (configuration not stated): the IC50 in experiment [2] was 144 µM; in experiment [3] it was 171 µM.

In experiment [1], `Cc1ccc(NC(=S)N2N=C(c3ccccc3O)CC2c2ccccc2O)cc1` (configuration not stated) yielded a Ki of 35 µM. Also, the IC50 in experiment [2] came to 400 µM; in experiment [3], 37.7 µM.

Consider `COc1cc(C2CC(c3ccccc3O)=NN2C(=S)Nc2ccccc2)ccc1O` (configuration not stated), for which the affinity in experiment [1] corresponds to a Ki of 62.7 µM. The IC50 in experiment [2] is 40.1 µM; in experiment [3], 451 µM.

In experiment [1], `COc1cc(C2CC(c3ccc(O)cc3O)=NN2C(=S)Nc2ccccc2)ccc1O` (configuration not stated) came in with a Ki of 79.2 µM. The IC50 in experiment [2] worked out at 65.6 µM; in experiment [3], 490 µM.

`Oc1ccc(C2CC(c3ccccc3)=NN2C(=S)Nc2ccccc2)cc1` (configuration not stated) displayed a Ki in experiment [1] of 40.6 µM. The values for the IC50 in experiment [2] and in experiment [3] were 476 µM and 48.6 µM, respectively.

Regarding `Oc1ccc(C2CC(c3ccc(O)cc3O)=NN2C(=S)Nc2ccccc2)cc1` (configuration not stated), the Ki in experiment [1] worked out at 80 µM. Also, the concentration for half-maximal inhibition (IC50) came to 58.6 µM in experiment [2] and 470 µM in experiment [3].

For `COc1ccc(C2CC(c3ccccc3O)=NN2C(=S)Nc2ccccc2)cc1` (configuration not stated), the Ki in experiment [1] came to 2.5 µM. For the same molecule, the half-inhibitory concentration (IC50) amounted to 2.84 µM in experiment [2] and 415 µM in experiment [3].

With `Oc1ccccc1C1=NN(C(=S)Nc2ccccc2)C(c2ccco2)C1` (configuration not stated), the Ki in experiment [1] was found to be 27.5 µM. The figures for the half-inhibitory concentration (IC50) in experiment [2] and in experiment [3] were 33.4 µM and 440 µM, respectively.

Consider `COc1cc(C2CC(c3ccccc3O)=NN2C(=S)Nc2ccccc2C)ccc1O` (configuration not stated), for which the IC50 in experiment [2] was 201 µM; in experiment [3], 198 µM.

In turn, `C#CCN(C)CCCOc1ccc(Cl)cc1Cl` [CLORGILINE] gave a Ki in experiment [1] of 1.99 µM.

Turning to `O=C(NCCN1CCOCC1)c1ccc(Cl)cc1` [MOCLOBEMIDE], affinity in experiment [1] was put at a Ki of 2.25 µM. This molecule also displayed an IC50 in experiment [3] of 480 µM.

Consider `C#CCN(C)Cc1ccccc1` [PARGYLINE], for which the Ki in experiment [1] was 3.25 µM. The molecule also yielded an IC50 in experiment [3] of 3.85 µM.

Take `C#CCN(C)[C@H](C)Cc1ccccc1` [SELEGILINE]: affinity in experiment [1] was put at a Ki of 1.9 µM.
